Measured values reported in ChEMBL document CHEMBL4609978, “Synthesis and evaluation of 2'-dihalo ribonucleotide prodrugs with activity against hepatitis C virus” (Bioorg Med Chem, 2020).

Columns and labels:
[1] = Prodrug conversion in Beagle dog liver assessed as nucleotide triphosphate level at 5 mg/kg, po co-dosed with 5 mg/kg sofosbuvir measured after 24 hrs by LC-MS/MS analysis; type: ADME, organism-based, Canis lupus familiaris; conditions: in vivo
How it was run: (§1)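 Beagle dogs (3 per time point) given single oral prodrug 5 mg/kg in EtOH:PEG-400:Phosal 53 MCT (10:30:60, w/w), cassette-dosed with sofosbuvir 5 mg/kg as internal standard; liver biopsies at 4 or 24 h, flash frozen, triphosphate measured by LC-MS/MS.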

[2] = test system: Hepatitis C virus; experiment: Antiviral activity against HCV genotype 1b Con1 infected in human HuH7 replicon cells assessed as inhibition of viral replication after 3 days by luciferase reporter gene assay; type: functional, organism-based, Hepacivirus hominis; conditions: subtype 1b Con1, Huh-7, 72 h
How it was run: (§2)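 Stable subgenomic replicon cell lines (genotype 1a-H77 or 1b-Con1) carrying a luciferase reporter; compounds added in DMEM with 5% FBS, cells incubated 3 days with or without compound, then lysed and luciferase activity read; EC50 from nonlinear regression fit to 4-parameter logistic equation.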

[3] = Prodrug conversion in Beagle dog liver assessed as nucleotide triphosphate level at 5 mg/kg, po administered as single dose measured after 4 hrs by LC-MS/MS analysis; type: ADME, organism-based, Canis lupus familiaris; conditions: in vivo
[4] = test system: Hepatitis C virus; experiment: Antiviral activity against HCV genotype 1b Con1 over expressing CES1 infected in human HuH7 replicon cells assessed as inhibition of viral replication after 3 days by luciferase reporter gene assay; type: functional, organism-based, Hepacivirus hominis; conditions: subtype 1b Con1, Huh-7, 72 h
[5] = Prodrug conversion in Beagle dog liver assessed as nucleotide triphosphate level at 5 mg/kg, po co-dosed with 5 mg/kg sofosbuvir measured after 4 hrs by LC-MS/MS analysis; type: ADME, organism-based, Canis lupus familiaris; conditions: in vivo; how it was run: as §1
[6] = Prodrug conversion in human primary hepatocytes assessed as nucleotide triphosphate level at 100 uM incubated for 4 hrs and followed by compound washout for 20 hrs and measured following 24 hrs incubation period by LC-MS/MS analysis; type: ADME, cell-based, Hepatocyte
How it was run: (§3)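 Cryopreserved primary human hepatocytes plated ~55,000 viable cells/well on collagen, medium changed after 4–6 h to Williams E maintenance medium with Geltrex 0.35 mg/mL, overnight at 37 °C; prodrug 100 µM for 4 h, then washed; second plate held a further 20 h drug-free; cells washed with ice-cold HBSS, triphosphate measured by LC-MS/MS at 4 or 24 h.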

[7] = Prodrug conversion in human primary hepatocytes assessed as nucleotide triphosphate level at 100 uM incubated for 4 hrs followed by compound wash-out for 20 hrs and measured following 4 hrs incubation period by LC-MS/MS analysis; type: ADME, cell-based, Hepatocyte; how it was run: as §3
[8] = Prodrug conversion in Beagle dog liver assessed as nucleotide triphosphate level at 5 mg/kg, po administered as single dose measured after 24 hrs by LC-MS/MS analysis; type: ADME, organism-based, Canis lupus familiaris; conditions: in vivo
[9] = Distribution coefficient, logD of compound by HT-LCMS analysis; type: physicochemical; conditions: octanol/water
[10] = test system: Hepatitis C virus; experiment: Antiviral activity against HCV genotype 1a H77 infected in human HuH7 replicon cells assessed as inhibition of viral replication after 3 days by luciferase reporter gene assay; type: functional, organism-based, Hepacivirus hominis; conditions: subtype 1a H77, Huh-7, 72 h; how it was run: as §2
[11] = Aqueous solubility of compound in pH 7.4 phosphate buffer; type: physicochemical
[12] = Prodrug conversion in Beagle dog liver assessed as nucleotide triphosphate level at 5 mg/kg, po qd for 4 days co-dosed with 5 mg/kg sofosbuvir and measured at 24 hrs post-last dose by LC-MS/MS analysis; type: ADME, organism-based, Canis lupus familiaris; conditions: in vivo
How it was run: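 Beagle dogs (3 per time point) dosed orally once daily for 4 days with prodrug (1 or 5 mg/kg) in EtOH:PEG-400:Phosal 53 MCT (10:30:60, w/w) together with sofosbuvir 5 mg/kg; liver biopsy 24 h after final dose, flash frozen, triphosphate by LC-MS/MS.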

[13] = Intrinsic clearance in dog hepatocytes; type: ADME, cell-based, Canis lupus familiaris, Hepatocyte; conditions: read-out: CLH (converted)
[14] = Unbound drug level in human plasma; type: ADME, cell-free
[15] = Stability in dog plasma assessed as parent compound remaining after 4 hrs; type: ADME, cell-free, Canis lupus familiaris; conditions: read-out: Stability
How it was run: (§4)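 Prodrug incubated 4 h at 37 °C in dog or human plasma; result given as percent parent remaining.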

[16] = Stability in human plasma assessed as parent compound remaining after 4 hrs; type: ADME, cell-free; conditions: read-out: Stability; how it was run: as §4
[17] = Prodrug conversion in Beagle dog liver assessed as nucleotide triphosphate level at 5 mg/kg, po qd for 4 days and measured at 24 hrs post-last dose by LC-MS/MS analysis; type: ADME, organism-based, Canis lupus familiaris; conditions: in vivo
[18] = Intrinsic clearance in human hepatocytes; type: ADME, cell-based, Hepatocyte; conditions: read-out: CLH (converted)
[19] = Unbound drug level in dog plasma; type: ADME, cell-free, Canis lupus familiaris
[20] = Cytotoxicity against human HuH7 cells assessed as reduction in cell viability; type: cell-based, Huh-7; conditions: read-out: TD50 (the source's name)
[21] = test system: Hepatitis C virus; experiment: Potency index, ratio of sofosbuvir EC50 to compound EC50 for HCV genotype 1a H77 infected in human HuH7 replicon cells assessed as inhibition of viral replication after 3 days by luciferase reporter gene assay; type: functional, Hepacivirus hominis, subtype 1a H77, Huh-7
How it was run: (§5)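 Stable subgenomic luciferase-reporter replicon Huh-7 lines, genotype 1a-H77 or 1b-Con1. Test compound and sofosbuvir comparator each run in DMEM with 5% FBS for 3 days. Cells lysed and luciferase activity read. EC50 obtained by nonlinear regression to a 4-parameter logistic equation. Index is sofosbuvir EC50 divided by compound EC50, both from this assay.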

[22] = test system: Hepatitis C virus; experiment: Antiviral activity against HCV genotype 6a expressing wild type NS5B infected in human HuH7 replicon cells assessed as inhibition of viral replication after 4 days by luciferase reporter gene based assay; type: functional, organism-based, Hepacivirus hominis; conditions: subtype 6a, Huh-7, 96 h
[23] = test system: Hepatitis C virus; experiment: Antiviral activity against HCV genotype 4a expressing wild type NS5B infected in human HuH7 replicon cells assessed as inhibition of viral replication after 4 days by luciferase reporter gene based assay; type: functional, organism-based, Hepacivirus hominis; conditions: subtype 4a, Huh-7, 96 h
[24] = test system: Hepatitis C virus; experiment: Antiviral activity against HCV genotype 3a expressing NS5B S282T mutant infected in human HuH7 replicon cells assessed as inhibition of viral replication after 4 days by luciferase reporter gene based assay; type: functional, organism-based, Hepacivirus hominis; conditions: subtype 3a, Huh-7, 96 h
[25] = test system: Hepatitis C virus; experiment: Antiviral activity against HCV genotype 2a expressing wild type NS5B infected in human HuH7 replicon cells assessed as inhibition of viral replication after 4 days by luciferase reporter gene based assay; type: functional, organism-based, Hepacivirus hominis; conditions: subtype 2a, Huh-7, 96 h
[26] = test system: Hepatitis C virus; experiment: Antiviral activity against HCV genotype 1b Con1 expressing wild type NS5B infected in human HuH7 replicon cells assessed as inhibition of viral replication after 4 days by luciferase reporter gene based assay; type: functional, organism-based, Hepacivirus hominis; conditions: subtype 1b Con1, Huh-7, 96 h
[27] = test system: Hepatitis C virus; experiment: Potency index, ratio of sofosbuvir EC50 to compound EC50 for HCV genotype 1b Con1 infected in human HuH7 replicon cells assessed as inhibition of viral replication after 3 days by luciferase reporter gene assay; type: functional, Hepacivirus hominis, subtype 1b Con1, Huh-7; how it was run: as §5
[28] = test system: Hepatitis C virus; experiment: Antiviral activity against HCV genotype 3a expressing wild type NS5B infected in human HuH7 replicon cells assessed as inhibition of viral replication after 4 days by luciferase reporter gene based assay; type: functional, organism-based, Hepacivirus hominis; conditions: subtype 3a, Huh-7, 96 h
[29] = test system: Hepatitis C virus; experiment: Antiviral activity against HCV genotype 1b Con1 expressing NS5B S282T mutant infected in human HuH7 replicon cells assessed as inhibition of viral replication after 4 days by luciferase reporter gene based assay; type: functional, organism-based, Hepacivirus hominis; conditions: subtype 1b Con1, Huh-7, 96 h
[30] = test system: Hepatitis C virus; experiment: Antiviral activity against HCV genotype 2a expressing NS5B S282T mutant infected in human HuH7 replicon cells assessed as inhibition of viral replication after 4 days by luciferase reporter gene based assay; type: functional, organism-based, Hepacivirus hominis; conditions: subtype 2a, Huh-7, 96 h

For CC(C)OC(=O)[C@H](C)N[P@@](=O)(OC[C@H]1O[C@@H](n2ccc(=O)[nH]c2=O)[C@](Cl)(Br)[C@@H]1O)Oc1ccccc1, the Drug metabolism [1] was 1.26 µM, the EC50 [2] was 515 nM and the Drug metabolism [3] was 0.143 µM. The EC50 [4] was 218 nM, the Drug metabolism [5] was 1.76 µM and the Drug metabolism [6] was 24 µM. The Drug metabolism [7] was 102 µM, the Drug metabolism [8] was 0.036 µM and the logD [9] was 3.21. It also gave an EC50 [10] of 412 nM and a solubility [11] of over 200 µM.

For CCOC(=O)C(C)(C)N[P@@](=O)(OC[C@H]1O[C@@H](n2ccc(=O)[nH]c2=O)[C@](Cl)(Br)[C@@H]1O)Oc1ccccc1, the Drug metabolism [1] was 4.03 µM, the EC50 [2] was 2560 nM and the Drug metabolism [12] was 6.05 µM. It also gave a Drug metabolism [3] of 7.21 µM, a CLint scaled [13] of 98.3 mL/min/kg and a fraction unbound [14] of 0.31. It also gave a remaining at 4 h [15] of 100%, a remaining at 4 h [16] of 92% and a Drug metabolism [17] of 1.43 µM. The Drug metabolism [5] was 5.35 µM, the CLint scaled [18] was 155 mL/min/kg and the Drug metabolism [8] was 2.64 µM. The logD [9] was 3.07, the EC50 [10] was 2720 nM and the solubility [11] was over 200 µM. It also gave a fraction unbound [19] of 0.187.

Molecule CC(C)OC(=O)[C@H](C)N[P@](=O)(OC[C@H]1O[C@@H](n2ccc(=O)[nH]c2=O)C(F)(F)[C@@H]1O)Oc1ccccc1 has an EC50 [2] of 286 nM, a CC50 [20] of 384 nM and an EC50 [10] of 226 nM.

CC(C)OC(=O)[C@H](C)N[P@](=O)(OC[C@H]1O[C@@H](n2ccc(=O)[nH]c2=O)[C@](F)(Br)[C@@H]1O)Oc1ccccc1 gave an EC50 [2] of 2500 nM, a CC50 [20] of 26500 nM and an EC50 [10] of 3030 nM.

Work on CC(C)OC(=O)[C@H](C)N[P@](=O)(OC[C@H]1O[C@@H](n2ccc(=O)[nH]c2=O)[C@@](Cl)(Br)[C@@H]1O)Oc1ccccc1 yielded an EC50 [2] of 258 nM, a CC50 [20] of over 100000 nM and an EC50 [10] of 200 nM.

In the case of CC(C)OC(=O)[C@H](C)N[P@](=O)(OC[C@H]1O[C@@H](n2ccc(=O)[nH]c2=O)[C@@](F)(Br)[C@@H]1O)Oc1ccccc1, the “Ratio EC50” value [21] is reported as 2 - 3, the Drug metabolism [1] is reported as 8.87 µM and the EC50 [2] is reported as 87 to 95 nM. It also gave an EC50 [22] of 14.5 nM, an EC50 [23] of 25.7 nM and a Drug metabolism [3] of 11.5 µM. It also gave an EC50 [24] of 75.3 nM, a fraction unbound [14] of 0.43 and a remaining at 4 h [15] of 86%. It also gave an EC50 [25] of 189 nM, a CC50 [20] of over 100000 nM and an EC50 [4] of 56 nM. For the same molecule, the EC50 [26] was 15.2 nM, the remaining at 4 h [16] was 100% and the “Ratio EC50” value [27] was 2 - 3. The EC50 [28] was 12.7 nM, the EC50 [29] was 134 nM and the EC50 [30] was 308 nM. It also gave a Drug metabolism [5] of 7.39 µM, a CLint scaled [18] of 257 mL/min/kg and a Drug metabolism [6] of 91 µM. It also gave a Drug metabolism [7] of 192 µM, a Drug metabolism [8] of 6.61 µM and a logD [9] of 3.07. For the same molecule, the EC50 [10] was 56 nM, the solubility [11] was over 200 µM and the fraction unbound [19] was 0.367.

Work on CC(C)OC(=O)[C@H](C)N[P@](=O)(OC[C@H]1O[C@@H](n2ccc(=O)[nH]c2=O)C(C)(C)C1O)Oc1ccccc1 (single isomer, unassigned) yielded an EC50 [2] of 4750 nM, a CC50 [20] of 31600 nM and an EC50 [10] of 5630 nM.

Molecule CC(C)OC(=O)[C@H](C)N[P@](=O)(OC[C@H]1O[C@@H](n2ccc(=O)[nH]c2=O)[C@](C)(F)[C@@H]1O)Oc1ccccc1 [SOFOSBUVIR] has an EC50 [2] of 188 to 230 nM, an EC50 [22] of 86.7 nM and an EC50 [23] of 78.5 nM. For the same molecule, the CLint scaled [13] was 40 mL/min/kg, the EC50 [24] was 330 nM and the Fu [14] was 0.563. For the same molecule, the remaining at 4 h [15] was 93%, the EC50 [25] was 681 nM and the CC50 [20] was over 100000 nM. For the same molecule, the EC50 [4] was 53 nM, the EC50 [26] was 62 nM and the remaining at 4 h [16] was 96%. The EC50 [28] was 75.1 nM, the EC50 [29] was 638 nM and the EC50 [30] was 1000 nM. The Drug metabolism [6] was 122 µM, the Drug metabolism [7] was 97 µM and the EC50 [10] was 155 to 168 nM. The solubility [11] was over 200 µM and the fraction unbound [19] was 0.323.
